Shown is part of a subset that was picked to be rich in hits.
T cruzi intra = inhibitors of intracellular Trypanosoma cruzi. intracellular Trypanosoma cruzi in host cells, plate reader. activity score (inhibition), % at 5.01 µM. actives 4.9% (n = 22,000); in the data active = activity score above about 55%; inconclusive = no clear call, values can overlap the other calls;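 also: parasites and compound incubated about four days before reading; 0% = median of neutral control wells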
A1 apoptosis 2 = A1 inhibition read as caspase activation. 24,000 tested, under 10 active. caspase activation, % (test concentration not listed). MEF A1-2A-BIM cells, caspase-Glo luminescence, 3 h; percent of clofoctol response, DMSO zero; in the data active = caspase activation above about 5.9%; inconclusive = no clear call, values can overlap the other calls; inactive = below about 2.2%
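System: mouse embryonic fibroblasts co-expressing A1 and BIM (A1-2A-BIM), primed for A1 dependence; amount: 2500 cells/well; doses: 50 nL pinned compound; schedule: cells settled overnight, compound exposure 3 h at 37 °C, 5% CO2; detection: Caspase-Glo 3/7 luminescence, 1 h at room temperature; read-out: Caspase-3/7 activation, seen as rise in luminescence signal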
INS-1E ATP HTS = preserves ATP levels in cytokine-treated INS-1E cells; AID 488910; actives 0.1% (n = 20,000); protection from cytokine-induced ATP loss, % at 10 µM; INS-1E cytokine-induced death, ATP luminescence, 48 h; normalised: neutral wells 0, positive control 100;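 active = mean replicate protection from cytokine-induced ATP loss at least 50% and at least 75% of replicates each reaching 50%; inconclusive = meets only one of the two criteria, mean or replicate share; inactive = fails both the mean and replicate share criteria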
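assay system = INS-1E rat insulinoma cells | amount = 8000 cells per well | medium = phenol-red-free RPMI with 5% fetal bovine serum | doses = one compound concentration, pin transfer | timing = 48 h cytokine plus compound treatment, 10 min reagent incubation | also added = IL-1β, TNF-α and IFN-γ cytokine mix | signal = CellTiter-Glo luminescence measuring cellular ATP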
The depositor's hits bear a star.

What do the screens show for `CC(C)NC(=O)Nc1cccc2c1O[C@@H](CN(C)Cc1ccc(C(=O)Nc3ccccc3N)cc1)[C@@H](C)CN([C@H](C)CO)C2=O`?
T cruzi intra: 31; A1 apoptosis 2: -2; INS-1E ATP HTS: -14

How did C[C@@H]1CN([C@@H](C)CO)C(=O)c2cccc(NS(=O)(=O)c3ccccc3)c2O[C@@H]1CN(C)CC1CC1 do in these assays?
T cruzi intra: 57*; A1 apoptosis 2: 0; INS-1E ATP HTS: 10

Results for COc1ccc([Si](C)(C)[C@@H]2[C@@H](CCO)O[C@]3(C(=O)N(C)c4ccccc43)[C@H]2C)cc1 ?
A1 apoptosis 2: 2

How did C[C@@H]1CN([C@H](C)CO)C(=O)c2cccc(NC(=O)c3ccc(-c4nccs4)cc3)c2O[C@@H]1CN(C)Cc1ccc2c(c1)OCO2 do in these assays?
T cruzi intra: 15; A1 apoptosis 2: 0; INS-1E ATP HTS: -5

Results for C[C@@H]1CN([C@H](C)CO)C(=O)c2cccc(N(C)C)c2O[C@@H]1CN(C)Cc1ccc(C(=O)Nc2ccccc2N)cc1 ?
T cruzi intra: 28; INS-1E ATP HTS: 8

How did C[C@H](CO)N1C[C@H](C)[C@@H](CN(C)Cc2ccc(Cl)c(Cl)c2)Oc2c(NC(=O)Nc3ccc(F)cc3)cccc2C1=O do in these assays?
T cruzi intra: 18; A1 apoptosis 2: 0; INS-1E ATP HTS: -23

Results for COc1ccc(NC(=O)N(C)C[C@@H]2Oc3ncc(C#Cc4ccc(C(F)(F)F)cc4)cc3C(=O)N([C@H](C)CO)C[C@@H]2C)cc1 ?
T cruzi intra: 83*; A1 apoptosis 2: 0

What do the screens show for `C[C@H]1CN([C@@H](C)CO)C(=O)c2cc(NC(=O)Nc3ccc(C(F)(F)F)cc3)ccc2O[C@H]1CN(C)Cc1ccc2c(c1)OCO2`?
T cruzi intra: 34*

What do the screens show for `COC(=O)C[C@H]1O[C@@]2(C[C@@H]1[Si](C)(C)C)C(=O)N(C)c1ccccc12`?
A1 apoptosis 2: 0

How did O=C(NO)c1ccc(C(=O)N/N=C/c2ccc(Br)o2)cc1 do in these assays?
T cruzi intra: -17; A1 apoptosis 2: 1; INS-1E ATP HTS: 8

What do the screens show for `COC(=O)C(CC#Cc1ccc2c(c1)[C@]1(C(=O)N2)[C@H](C(N)=O)[C@H]2C(=O)O[C@H](c3ccccc3)[C@H](c3ccccc3)N2[C@@H]1c1ccc(O)cc1)C(=O)OC`?
A1 apoptosis 2: 0

How did Cc1noc(C)c1S(=O)(=O)Nc1ccc2c(c1)C(=O)N([C@H](C)CO)C[C@H](C)[C@H](CN(C)Cc1ccc3c(c1)OCO3)O2 do in these assays?
T cruzi intra: 58*; INS-1E ATP HTS: -11

Results for C[C@@H]1CN([C@H](C)CO)C(=O)Cc2cc(NC(=O)Nc3ccc(C(F)(F)F)cc3)ccc2O[C@@H]1CN(C)Cc1ccc(C(F)(F)F)cc1 ?
T cruzi intra: 68*; A1 apoptosis 2: 1; INS-1E ATP HTS: -65

Results for COc1ccc(NC(=O)Nc2ccc3c(c2)CC(=O)N([C@H](C)CO)C[C@H](C)[C@H](CN(C)Cc2ccc(C(=O)Nc4ccccc4N)cc2)O3)cc1 ?
T cruzi intra: inconclusive; INS-1E ATP HTS: 45

Results for Cc1ccc(S(=O)(=O)N(C)C[C@H]2Oc3ccc(NC(=O)Nc4cccc5ccccc45)cc3CC(=O)N([C@@H](C)CO)C[C@H]2C)cc1 ?
T cruzi intra: 67*; A1 apoptosis 2: 2; INS-1E ATP HTS: -5

What do the screens show for `COc1ccc(S(=O)(=O)N(C)C[C@H]2OCCCC[C@H](C)Oc3ccc(NC(=O)Nc4ccc(C(F)(F)F)cc4)cc3C(=O)N([C@H](C)CO)C[C@H]2C)cc1`?
A1 apoptosis 2: 0

What do the screens show for `C[C@H]1CN([C@@H](C)CO)C(=O)c2cccc(NC(=O)c3nc4ccccc4s3)c2O[C@H]1CN(C)Cc1ccc(-c2ccccc2)cc1`?
T cruzi intra: 23; A1 apoptosis 2: -1; INS-1E ATP HTS: -23

What do the screens show for `Cc1cc(C(=O)Nc2cccc3c2O[C@H](CN(C)Cc2ccc(C(=O)Nc4ccccc4N)cc2)[C@H](C)CN([C@@H](C)CO)C3=O)n(C)n1`?
T cruzi intra: 28; INS-1E ATP HTS: 60*

How did C[C@@H]1CN([C@@H](C)CO)C(=O)Cc2cc(NC(=O)Nc3ccc(F)cc3)ccc2O[C@H]1CN(C)Cc1ccc(C(=O)Nc2ccccc2N)cc1 do in these assays?
A1 apoptosis 2: -1

What do the screens show for `C[C@@H]1CN([C@@H](C)CO)C(=O)c2cc(NC(=O)Nc3ccc4c(c3)OCO4)ccc2O[C@@H]1CN(C)Cc1ccc(C(F)(F)F)cc1`?
T cruzi intra: 68*; A1 apoptosis 2: -2

What do the screens show for `CC(C)(C)OC(=O)CC[C@]12N=C(c3ccc(OCCCO)cc3)O[C@H]1c1ccccc1CN(CCS(=O)(=O)c1ccccc1)C2=O`?
A1 apoptosis 2: 1

What do the screens show for `N#Cc1ccc(/C=N/NC(=O)c2cccc(C(=O)NO)c2)cc1`?
T cruzi intra: -6; A1 apoptosis 2: -1; INS-1E ATP HTS: 3

Results for O=C(CCCCCC(=O)Nc1ccccc1O)N/N=C/c1cc(F)ccc1O ?
T cruzi intra: 24; A1 apoptosis 2: 1; INS-1E ATP HTS: 16

What do the screens show for `O=C(N/N=C/c1ccc(CO)o1)c1ccccn1`?
T cruzi intra: -28; INS-1E ATP HTS: 4

What do the screens show for `COC(=O)CCCCCCC(=O)N/N=C/c1cccc2ccccc12`?
T cruzi intra: 16; INS-1E ATP HTS: 6

Results for C[C@@H]1CN([C@@H](C)CO)C(=O)c2cccc(NC(=O)c3nc4ccccc4s3)c2O[C@@H]1CN(C)Cc1ccc(C(=O)Nc2ccccc2N)cc1 ?
T cruzi intra: inconclusive; INS-1E ATP HTS: 30

Results for C=C(C)[C@@H]1CC=C(/C=N/NC(=O)CCCCCCC(=O)OC)CC1 ?
T cruzi intra: 8; A1 apoptosis 2: 0; INS-1E ATP HTS: -5

How did O=C(CCCCCC(=O)Nc1ccccc1O)N/N=C/[C@H](O)[C@@H](O)[C@H](O)[C@H](O)CO[C@H]1O[C@H](CO)[C@H](O)[C@H](O)[C@H]1O do in these assays?
A1 apoptosis 2: 0

How did Cc1ncc(CO)c(/C=N/NC(=O)c2cccc(C(=O)NO)c2)c1O do in these assays?
T cruzi intra: 2; A1 apoptosis 2: 0; INS-1E ATP HTS: -2

Results for O=C(N/N=C/c1ccc(O)c(O)c1O)c1ccccn1 ?
T cruzi intra: 51; A1 apoptosis 2: -11; INS-1E ATP HTS: 21

How did C[C@@H]1CN([C@@H](C)CO)C(=O)Cc2cc(NC(=O)Cc3ccccc3)ccc2O[C@@H]1CN(C)Cc1ccc(Cl)c(Cl)c1 do in these assays?
T cruzi intra: 66*; A1 apoptosis 2: 0; INS-1E ATP HTS: -38

What do the screens show for `COc1ccc(NC(=O)Nc2cccc3c2O[C@H](CN(C)Cc2ccc(C(F)(F)F)cc2)[C@H](C)CN([C@@H](C)CO)C3=O)cc1`?
T cruzi intra: -11; A1 apoptosis 2: 0; INS-1E ATP HTS: -10

How did COC(=O)CCCCCCC(=O)N/N=C/c1cccc(O)c1 do in these assays?
T cruzi intra: -5; INS-1E ATP HTS: -4

What do the screens show for `O=C(NO)c1ccc(C(=O)N/N=C/c2ccc(-n3ccnc3)cc2)cc1`?
T cruzi intra: 0; A1 apoptosis 2: 0; INS-1E ATP HTS: 0

Source: PubChem
